Assay results from ChEMBL document CHEMBL1153841, “The antifungal polyketide ambruticin targets the HOG pathway” (2007).
Activity calls are given as the source filed them.

Experiments:
[1] = tested on: Saccharomyces cerevisiae; experiment: Elevation of Hog1 phosphorylation Saccharomyces cerevisiae ATCC 201388 carrying pYES2-HIK1 at 25 ppm after 4 hrs in SD/-Ura medium by Western blot analysis; type: functional, organism-based
Procedure, shortened: (§1)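 Overnight cultures in SD/−Ura resuspended in fresh SD/−Ura and grown 4 h, then exposed 10 min to compound (25 ppm), 0.5 M NaCl, or left untreated. Soluble protein from cell extracts Western blotted with anti-p38 antibody against doubly phosphorylated T180/Y182 (phospho-Hog1) and anti-C-terminal Hog1 antibody (total Hog1). Detection by HRP-conjugated secondary antibody with ECL Plus.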

[2] = tested on: Saccharomyces cerevisiae; experiment: Elevation of Hog1 phosphorylation Saccharomyces cerevisiae ATCC 201388 carrying pYES2 at 25 ppm after 4 hrs in SD/-Ura medium by Western blot analysis; type: functional, organism-based; procedure, shortened: as §1
[3] = tested on: Saccharomyces cerevisiae; experiment: Elevation of Hog1 phosphorylation Saccharomyces cerevisiae ATCC 201388 carrying deltahog1 gene at 25 ppm after 4 hrs in SD/-Ura medium by Western blot analysis; type: functional, organism-based; procedure, shortened: as §1
[4] = tested on: Saccharomyces cerevisiae; experiment: Antifungal activity against Saccharomyces cerevisiae ATCC 201388 carrying pYES2-hik1-D1153E in SD/-Ura medium after 48 hrs by CLSI susceptibility test; type: functional; conditions: ATCC 201388, 48 h
Procedure, shortened: (§2)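 Broth MIC following CLSI M27, except that inoculum prep and test medium used SD/−Ura in place of RPMI. Read at 48 h. MIC-0 is the concentration giving 90% growth reduction versus the untreated control.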

[5] = tested on: Saccharomyces cerevisiae; experiment: Antifungal activity against Saccharomyces cerevisiae ATCC 201388 carrying pYES2 in SD/-Ura medium after 48 hrs by CLSI susceptibility test; type: functional; conditions: ATCC 201388, 48 h; procedure, shortened: as §2
[6] = tested on: Saccharomyces cerevisiae; experiment: Antifungal activity against Saccharomyces cerevisiae ATCC 201388 carrying pYES2-hik1-D1153E in SG/-Ura medium after 48 hrs by CLSI susceptibility test; type: functional; conditions: ATCC 201388, 48 h
Procedure, shortened: (§3)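 CLSI M27 broth MIC, modified so that SG/−Ura served as both inoculum-preparation and test medium in place of RPMI. Uracil is omitted to select for plasmid maintenance. Read after 48 h of incubation. MIC-0 is the concentration causing 90% reduction in growth relative to the untreated control.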

[7] = tested on: Saccharomyces cerevisiae; experiment: Antifungal activity against Saccharomyces cerevisiae ATCC 201388 carrying pYES2 in SG/-Ura medium after 48 hrs by CLSI susceptibility test; type: functional; conditions: ATCC 201388, 48 h; procedure, shortened: as §3
[8] = tested on: Saccharomyces cerevisiae; experiment: Antifungal activity against Saccharomyces cerevisiae ATCC 201388 carrying pYES2-hik1-H736V in SG/-Ura medium after 48 hrs by CLSI susceptibility test; type: functional; conditions: ATCC 201388, 48 h; procedure, shortened: as §3
[9] = tested on: Saccharomyces cerevisiae; experiment: Antifungal activity against Saccharomyces cerevisiae ATCC 201388 carrying pYES2-HIK1 in SG/-Ura medium after 48 hrs by CLSI susceptibility test; type: functional; conditions: ATCC 201388, 48 h; procedure, shortened: as §3
[10] = tested on: Saccharomyces cerevisiae; experiment: Antifungal activity against Saccharomyces cerevisiae ATCC 201388 carrying pYES2-hik1-H736V in SD/-Ura medium after 48 hrs by CLSI susceptibility test; type: functional; conditions: ATCC 201388, 48 h; procedure, shortened: as §2
[11] = tested on: Saccharomyces cerevisiae; experiment: Antifungal activity against Saccharomyces cerevisiae ATCC 201388 carrying pYES2-HIK1 in SD/-Ura medium after 48 hrs by CLSI susceptibility test; type: functional; conditions: ATCC 201388, 48 h; procedure, shortened: as §2

CC[C@H]1O[C@@H](/C(C)=C/[C@H](C)/C=C/[C@H]2[C@@H](C)[C@@H]2/C=C/[C@@H]2O[C@H](CC(=O)O)C[C@H](O)[C@H]2O)CC=C1C
active: Activity [1]
inactive: Activity [2] | Activity [3]

CC[C@H]1O[C@@H](/C(C)=C/[C@H](C)/C=C/[C@H]2[C@@H](C)[C@@H]2/C=C/[C@@H]2O[C@H](CC(=O)O)C[C@H](N(C)C)[C@H]2O)CC=C1C [AMBRUTICIN VS3]
0.5 µg/mL: MIC90 [9]
> 32 µg/mL: MIC90 [4] | MIC90 [5] | MIC90 [6] | MIC90 [7] | MIC90 [8] | MIC90 [10] | MIC90 [11]

N#Cc1c[nH]cc1-c1cccc2c1OC(F)(F)O2 [FLUDIOXONIL]
2 µg/mL: MIC90 [9]
> 32 µg/mL: MIC90 [4] | MIC90 [5] | MIC90 [6] | MIC90 [7] | MIC90 [8] | MIC90 [10] | MIC90 [11]

C=CC1(C)OC(=O)N(c2cc(Cl)cc(Cl)c2)C1=O (configuration not stated) [VINCLOZOLIN]
> 32 µg/mL: MIC90 [4] | MIC90 [5] | MIC90 [6] | MIC90 [7] | MIC90 [8] | MIC90 [10] | MIC90 [11]
16 µg/mL: MIC90 [9]
